Assays:
[1] = tested on: Human immunodeficiency virus 1; assay: Antiviral activity against HIV1 3B infected in human MT4 cells assessed as protection from virus-induced cytopathogenicity after 4 days by MTT assay; format: functional, organism-based; conditions: Human immunodeficiency virus 1, 3B, MT4, 96 h
Outline: (§1)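 MT-4 cells at 1 × 10⁵ cells/mL infected with HIV (IIIB or ROD) at a multiplicity of infection of 0.02, using virus stocks titrated in MT-4 cells as CCID₅₀. Compound present during a 4-day incubation at 37 °C. Viable cells counted by MTT. EC₅₀ is the concentration protecting cells against viral cytopathogenicity by 50%. Values are means of at least two separate experiments.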

[2] = tested on: Human immunodeficiency virus 1; assay: Antiviral activity against HIV1 expressing reverse transcriptase K103N/Y181C double mutant infected in human MT4 cells assessed as protection against virus-induced cytopathogenicity after 4 days by MTT assay; format: functional, organism-based; conditions: Human immunodeficiency virus 1, MT4, 96 h
Outline: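 RES056 strain (carries K103N and Y181C), titrated in MT-4 cells as CCID50. MT-4 cells at 1 × 10⁵ cells/mL infected at MOI 0.02 and incubated 4 days at 37 °C with compound. Viable cells counted by MTT. EC50 is the concentration protecting cells by 50% against viral cytopathogenicity. Values are means of at least two separate experiments.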

[3] = Cytotoxicity against human MT4 cells after 4 days by MTT assay; format: cell-based
Outline: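 Uninfected MT-4 cells were run in parallel with the antiviral assay: 4 days at 37 °C with compound, then viability read by MTT. CC₅₀ is the concentration that reduces viability of uninfected cells by 50%. Values are means of at least two separate experiments.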

[4] = Selectivity index, ratio of CC50 for human MT4 cells to EC50 for HIV1 3B; format: toxicity, cell-based; conditions: read-out: Ratio CC50/EC50
Outline: (§2)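 Selectivity index is CC₅₀ in uninfected MT-4 cells divided by EC₅₀ against the given strain (IIIB or ROD). Both values come from parallel 4-day MTT assays, with cells infected at a multiplicity of infection of 0.02.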

[5] = tested on: Human immunodeficiency virus 2; assay: Antiviral activity against HIV2 ROD infected in human MT4 cells assessed as protection from virus-induced cytopathogenicity after 4 days by MTT assay; format: functional, organism-based; conditions: Human immunodeficiency virus 2, ISOLATE ROD, MT4, 96 h; outline: as §1
[6] = Selectivity index, ratio of CC50 for human MT4 cells to EC50 for HIV2 ROD; format: toxicity, cell-based; conditions: read-out: Ratio CC50/EC50; outline: as §2
[7] = tested on: Human immunodeficiency virus 1; assay: Ratio of nevirapine EC50 to compound EC50 for HIV1 3B infected in human MT4 cells; format: functional
[8] = tested on: Human immunodeficiency virus 1; assay: Ratio of delavirdine EC50 to compound EC50 for HIV1 3B infected in human MT4 cells; format: functional

| Structure (SMILES) | EC50 [1] | EC50 [2] | CC50 at 96 h [3] | selectivity ratio [4] | EC50 [5] | selectivity ratio [6] | Ratio EC50 [7] | Ratio EC50 [8] |
| --- | --- | --- | --- | --- | --- | --- | --- | --- |
| COc1cccc(/C(=N/O)c2ccnc(Nc3ccc(C#N)cc3)n2)c1 | 0.025 µM | 8.72 µM | 30.5 µM | 1220 | 8.31 µM | 3.67 | 8 | 29 |
| N#Cc1ccc(Nc2nccc(/C(=N\O)c3ccc(Br)cc3)n2)cc1 | 0.127 µM | ≥ 7.21 µM | 26 µM | 205 | ≥ 4.97 µM | ≤ 5 | – | – |
| N#Cc1ccc(Nc2nccc(/C(=N\O)c3ccccc3Cl)n2)cc1 | 0.013 µM | > 12.6 µM | 12.6 µM | 997 | > 12.6 µM | < 1 | – | – |
| N#Cc1ccc(Nc2nccc(/C(=N\O)c3ccc(F)cc3)n2)cc1 | 0.827 µM | 13.8 µM | > 377 µM | > 456 | 19.9 µM | > 19 | – | – |
| O=C1Nc2ccc(Cl)cc2[C@@](C#CC2CC2)(C(F)(F)F)O1 [EFAVIRENZ] | – | 0.18 µM | > 6.34 µM | – | – | – | – | – |
| CC(C)Nc1cccnc1N1CCN(C(=O)c2cc3cc(NS(C)(=O)=O)ccc3[nH]2)CC1 [DELAVIRDINE] | 0.72 µM | > 43.8 µM | > 43.8 µM | > 62 | – | – | – | – |
| Cc1cc(C)cc(/C(=N/O)c2ccnc(Nc3ccc(C#N)cc3)n2)c1 | 0.047 µM | 7.89 µM | 35.9 µM | 756 | ≥ 8.96 µM | ≤ 4 | – | – |
| N#Cc1ccc(Nc2nccc(/C(=N\O)c3cccc(F)c3)n2)cc1 | 0.225 µM | ≥ 6.7 µM | 15.3 µM | 67.9 | ≥ 8.33 µM | ≤ 2 | – | – |
| N#Cc1ccc(Nc2nccc(/C(=N\O)c3cccc(Cl)c3)n2)cc1 | 0.298 µM | > 14.9 µM | 30.4 µM | 102 | ≥ 7.3 µM | ≤ 4 | – | – |
| N#Cc1ccc(Nc2nccc(/C(=N\O)c3ccc(Cl)cc3)n2)cc1 | 0.083 µM | ≥ 7.62 µM | 17.2 µM | 209 | ≥ 7.33 µM | ≤ 2 | – | – |
| N#Cc1ccc(Nc2nccc(/C(=N\O)c3ccccc3Br)n2)cc1 | 0.005 µM | > 13.2 µM | 13.2 µM | 2500 | > 13.2 µM | < 1 | – | – |
| COc1ccc(/C(=N/O)c2ccnc(Nc3ccc(C#N)cc3)n2)cc1 | 0.013 µM | 10.3 µM | 50.2 µM | 3790 | ≥ 4.72 µM | ≤ 11 | – | – |
| N#Cc1ccc(Nc2nccc(/C(=N\O)c3ccc4ccccc4c3)n2)cc1 | 0.047 µM | > 14.3 µM | 31.6 µM | 673 | > 14.3 µM | < 1 | – | – |
| CC(C)(C)c1ccc(/C(=N/O)c2ccnc(Nc3ccc(C#N)cc3)n2)cc1 | 0.144 µM | 7.2 µM | 33.7 µM | 234 | ≥ 33.7 µM | < 1 | – | – |
| Cc1ccnc2c1NC(=O)c1cccnc1N2C1CC1 [NEVIRAPINE] | 0.2 µM | > 15 µM | > 15 µM | > 75 | – | – | – | – |
| Cc1ccc(/C(=N/O)c2ccnc(Nc3ccc(C#N)cc3)n2)cc1 | 0.006 µM | ≥ 5.1 µM | 13.3 µM | 2390 | ≥ 6.54 µM | ≤ 2 | – | – |
| N#Cc1ccc(Nc2nccc(/C(=N\O)c3cccc4ccccc34)n2)cc1 | 0.039 µM | > 33.1 µM | 33.1 µM | 844 | > 33.1 µM | < 1 | – | – |
| N#Cc1ccc(Nc2nccc(/C(=N\O)c3ccccc3F)n2)cc1 | 0.053 µM | > 5.67 µM | 5.67 µM | 106 | > 5.67 µM | < 1 | – | – |
| N#Cc1ccc(Nc2nccc(/C(=N\O)c3cccc(Br)c3)n2)cc1 | 0.362 µM | > 23.5 µM | 23.5 µM | 65 | > 23.5 µM | < 1 | – | – |
| Cc1ccccc1/C(=N/O)c1ccnc(Nc2ccc(C#N)cc2)n1 | 0.048 µM | ≥ 1.59 µM | 29.9 µM | 619 | > 29.9 µM | < 1 | – | – |
| N#Cc1ccc(Nc2nccc(/C(=N\O)c3ccccc3)n2)cc1 | 0.569 µM | 5.6 µM | 14 µM | 24.6 | ≥ 14 µM | < 1 | – | – |
| Cc1cccc(/C(=N/O)c2ccnc(Nc3ccc(C#N)cc3)n2)c1 | 0.032 µM | 4.52 µM | 20 µM | 626 | ≥ 11.6 µM | < 1 | – | – |

Reference: ChEMBL document CHEMBL1156184, “Synthesis and biological evaluation of 4-(hydroxyimino)arylmethyl diarylpyrimidine analogues as potential non-nucleoside reverse transcriptase inhibitors against HIV” (Bioorg Med Chem, 2010)
